In the library only some 2.2% were active in any assay of this set; here they are far more common.
PTEN del growth: growth suppressors of cells with PTEN tumor suppressor deletion; HCT116 PTEN-null viability, CellTiter-Glo, 60 h; stronger effect = lower value; viability, % at 10 µM; 140,000 compounds, 1.2% hits;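 active = viability at or below a set limit, 4 SD under the median of all tested compounds, cut at about 3.7% in these data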;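 also: PTEN knockout HCT116 line with beta catenin targeted HCT116 as companion control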
Dynein cargo inh: blocks dynein driven cargo transport along microtubules; 3617.4 mouse cells, GR-EGFP nuclear translocation imaging; test concentration mostly 20 µM; stimulated with dexamethasone, 1 µM; stronger effect = lower value; AID 1381; z-score, hits read low; 220,000 compounds, 0.47% hits;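 active = plate z-score of nuclear minus cytoplasmic receptor signal below a set negative limit, without overly bright fluorescence or cell loss, cut at about -3.5 in these data, passing the limit was not always enough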;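 also: z-score of nuclear minus cytoplasmic ring GR-EGFP intensity difference per well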
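Buffer or medium: tetracycline-free induction medium containing charcoal-stripped FBS / Reagent: dexamethasone agonist, 1.0 µM final, for 30 min / Technique: automated 10x imaging of fixed Hoechst-stained cells / Times: induction 48 h, compound 1 h, agonist 30 min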
SDO1 yeast rescue: sdo1-depleted yeast growth rescue; S. cerevisiae sdo1-depleted JHY4D growth rescue, OD600 30 h; stronger effect = higher value; pdr5 snq2 efflux-pump mutant strain; 140,000 compounds, 0.21% hits; AID 817; z-score at 10 µM;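 active = z-score above 3 at both the 24 hr and the 30 hr optical density reads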;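 also: z-score against mean and SD of all compound wells on the same plate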
Autophagy mod: autophagy modulation, high-content screen; MEF GFP-LC3 puncta imaging; test concentration mostly 10 µM; calls only at 10 µM (by protocol); 190,000 compounds, 0.98% hits; AID 463193;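 active = percentage of spot-positive cells more than 3 SD above its plate mean, without a fluorescence outlier flag or 80% toxicity; inconclusive = no clear call, values can overlap the other calls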;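 also: spot-positive cell cutoff set from DMSO-treated cells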
HCT116 bCat-KO: beta-catenin-lacking colon tumor cell growth suppression. HCT116 beta-catenin knockout viability, CellTiter-Glo, 60 h; stronger effect = lower value. viability, % at 10 µM. 140,000 compounds, 1.5% hits. AID 818;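 active = viability at or under a set limit, the compound median less 4 SD, cut at about 6% in these data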;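 also: 0% = Hyamine 1622 control at 20 µM and 100% = untreated cell control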
Dynein confirm: dynein cargo transport inhibition, confirmation; 1,000 compounds, 69% hits; AID 463116; shares compounds with Dynein cargo inh; 3617.4 GR-EGFP nuclear translocation imaging, dexamethasone-induced; calls only at 20 µM;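 active = inhibition of receptor movement into the nucleus at or above a set limit in both runs, with normal cell brightness and cell count; inconclusive = limit reached in only one run, brightness and count normal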;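 also: dexamethasone at 1 µM final in well for 30 min; nuclear minus cytoplasmic GR-EGFP mean intensity difference in channel 2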
* hit, by the source's call; i = inactive; u = inconclusive; x = no result given; + = active, no number.

SMILES | PTEN del growth | Dynein cargo inh | SDO1 yeast rescue | Autophagy mod | HCT116 bCat-KO | Dynein confirm
O=C(COc1ccc(/C=C\[N+](=O)[O-])cc1)N1CCOCC1 | x | -5* | x | i | x | +
N#CC(C#N)=C1C=CC=CN1/C(=C\c1ccco1)C(=O)c1ccccc1 | 1.8* | -3.8* | -0.88 | i | 1.9* | +
O=C(N/N=C/c1ccc([N+](=O)[O-])s1)c1ccccc1 | x | 0.52 | x | i | x | x
CCC(=O)Nc1ccc(C(=O)Cn2ncc(Cl)c(Cl)c2=O)cc1 | x | -4.4* | x | x | x | +
CCn1c2ccccc2c2cc(CN3CCN(S(C)(=O)=O)CC3)ccc21 | 72 | -0.14 | -0.15 | i | 73 | x
COC(=O)C(=C/C(C)=C/c1cccs1)C(=O)OC | x | -4* | x | i | x | u
CSc1nc(-c2ccccc2)nc2[nH]ccc(=O)c12 | x | 0.46 | x | i | x | x
OCCC1CN(Cc2ccc3cc(Cl)ccc3n2)CCN1Cc1ccsc1 (centres undefined) | x | -0.86 | x | i | x | x
C=CCSC(=C(C#N)C#N)c1cc2c([nH]1)CCCC2 | 1.9* | -4* | -1.9 | i | 2.6* | +
O=C(Nc1ccccn1)C(=O)Nc1ccccn1 | x | 0.15 | x | x | x | x
COc1ccc(NC(=O)CCc2nc3ccccc3s2)c(OC)c1 | x | -5.7* | x | i | x | i
CC(C)c1ccc(/C=C/C(=O)n2nnc3ccccc32)cc1 | 98 | -4.5* | -0.36 | i | 91 | +
CN1C(=S)N(c2cccnc2)C(=O)/C1=C\c1ccc(C(C)(C)C)cc1 | x | -3.7* | x | i | x | u
O=C(/C=C/c1ccccc1[N+](=O)[O-])NCc1cccnc1 | 90 | 0.093 | 0.8 | i | 89 | x
N#Cc1c(C(F)(F)F)cc(-c2ccc(Cl)c(Cl)c2)nc1SCCN1CCOCC1 | 76 | -0.86 | -1 | i | 75 | x
N#CC1C(C#N)N2CCCN2C1c1ccc(Cl)cc1 (centres undefined) | 93 | 1.4 | -1 | i | 83 | x
COc1ccc(-c2nc(=S)c3ccc4ccccc4c3[nH]2)cc1 | x | -0.5 | x | i | x | x
O=C1/C(=C/c2ccc(N3CCOCC3)o2)SC(=Nc2ccccc2)N1CCc1c[nH]c2ccccc12 | 1.4* | -7 | 0.45 | + | 1.4* | +
COc1ccc(CCn2c(C)cc(C(=O)CCl)c2C)cc1OC | x | -3.7* | x | i | x | +
CC1=NOC(=O)/C1=C\c1ccc(-c2ccccc2Br)o1 | x | -3.7* | x | i | x | +
CS(=O)(=O)c1ccc(C(=O)OCc2nnc(-c3ccc(Cl)cc3)o2)cc1[N+](=O)[O-] | x | -5.6* | x | i | x | +
CC1=NN2C(=N)/C(=C\c3cc(C)n(-c4ccccc4)c3C)C(=O)N=C2S1 | x | 3.3 | x | i | x | x
N#CC(C#N)=C1C=CC=CN1/C(=C\c1ccco1)C(=O)c1ccc(Br)cc1 | 4 | -4.8* | -2.1 | i | 6 | +
CCCn1nc(-c2ccccc2)c2nc3ccccc3nc21 | 70 | -4.5 | -1.8 | + | 75 | i
CCCCN1C(=O)/C(=C/C=C2\Oc3ccccc3N2CC)SC1=S | x | -4.6 | x | + | x | +
SMILES | PTEN del growth | Dynein cargo inh | SDO1 yeast rescue | Autophagy mod | HCT116 bCat-KO | Dynein confirm
O=C(CCl)N(CCCNC(=O)C(F)(F)F)c1ccc([N+](=O)[O-])cc1 | x | -5* | x | x | x | +
C=CCn1c(Sc2ncc([N+](=O)[O-])s2)n[nH]c1=O | x | -5.7* | x | x | x | +
Cc1cc(NC(=O)CCCn2nc([N+](=O)[O-])cc2C)no1 | x | -1.3 | x | i | x | x
O=C(Nc1ccc(N2CCCC2)c(Cl)c1)c1ccc([N+](=O)[O-])o1 | x | -4* | x | i | x | +
Cc1nn(-c2ccccc2)c(Cl)c1CN(C(=O)CCl)c1ccc(Cl)cc1 | 0.8* | -3.9* | -1.2 | i | 0.8* | +
COc1cc2c(cc1OC)C(Cc1ccc(O)cc1)NCC2 (centres undefined) | 75 | -0.64 | -0.54 | i | 65 | x
COc1ccc(NC(=O)CC2Sc3ncnn3C2=O)cc1 (centres undefined) | 101 | -4* | 0.43 | x | 100 | i
Cc1ccc(NC(=O)CN(C)C(=O)CSc2nncn2C)cc1 | 92 | -0.16 | 0.9 | i | 99 | x
O=C(COc1ncnc2scc(-c3ccccc3)c12)NCCN1C(=O)CSC1=O | x | 0.23 | x | i | x | x
O=C(NCc1cccnc1)/C(=C/c1ccc(-c2ccc(Cl)cc2)o1)S(=O)(=O)c1ccccc1 | 1.3* | -5.3* | -2.5 | i | 1.7* | +
COc1cc(NC(=O)c2cnn3c(C)cc(C)nc23)c(OC)cc1Cl | 100 | -0.058 | -0.83 | i | 110 | x
CC1CC(C)(C)Nc2ccc(N=O)cc21 (centres undefined) | x | -4* | x | + | x | +
C=CCN1C(=O)c2cccc3c(N4CCCCC4)ccc(c23)C1=O | x | 0.51 | x | i | x | x
CCCN(C(=O)c1cccs1)c1nnc(-c2ccncc2)s1 | 100 | -0.54 | 0.03 | i | 94 | x
O=c1[nH]c(/C(Cl)=C/c2cccc(F)c2)nc2cc(C(F)(F)F)ccc12 | x | -0.13 | x | i | x | x
CC(=O)n1cc(N(C(=O)CCl)c2ccc([N+](=O)[O-])cc2)c2ccccc21 | x | -5* | x | x | x | +
Cc1onc(-c2ccccc2)c1-c1nc2cc(Cl)ccc2c(=O)o1 | x | -3.8* | x | x | x | +
O=c1cc(-c2ccco2)oc2c1ccc1ccccc12 | 78 | -0.87 | 0.22 | i | 88 | x
O=C(Nc1ccccc1F)c1ccc([N+](=O)[O-])s1 | x | 0.31 | x | i | x | x
CCOC(=O)N1C/C(=C\c2ccccc2)C(=O)/C(=C/c2ccccc2)C1 | x | -4.9* | x | x | x | +
Cc1cc(-n2c(C)cc(C(=O)CN3C(=O)NC4(CCCC4)C3=O)c2C)no1 | 87 | 1 | -0.42 | i | 91 | x
Cc1ccc(C(=O)/C=C/c2ccccc2)o1 | 10 | -3.7* | -0.79 | i | 5.9* | u
COc1cc2c(cc1OC)C(Cc1ccc(O)cc1)N(C)CC2 (centres undefined) | 38 | -4.7* | 0.48 | i | 36 | i
COc1ccc(CCc2nnc(CCC(=O)N(C)Cc3ccncc3C)o2)cc1 | x | -0.67 | x | i | x | x
CN(C1CCCCC1)S(=O)(=O)c1ccc(-c2ccccn2)s1 | x | -0.027 | x | x | x | x
CC1CCCCC1NC(=O)C1CCN(S(=O)(=O)N2CCC3(CC2)OCCO3)CC1 (centres undefined) | 94 | 1 | 1.1 | i | 90 | x

Source: PubChem BioAssay (several laboratories)
